From ChEMBL document CHEMBL1649384, “Synthesis and antiproliferative activity of novel symmetrical alkylthio- and alkylseleno-imidocarbamates” (Eur J Med Chem, 2011)

Key:
MCF7 = experiment: Cytotoxicity against human MCF7 cells after 72 hrs by MTT assay; assay type: functional; details: MCF7, 72 h
Method in brief: (§1)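 Cells seeded per well: Hep-G2 1×10⁴, HT-29 4×10³, K-562 4×10³, MCF-7 1.2×10⁴, MCF-10A 7×10³, PC-3 2×10³. MCF-10A were grown in supplemented MEBM at 37 °C, 5% CO₂. Five concentrations were tested between 0.01 and 100, with 72 h exposure. Formazan was read by A590. GI₅₀ was taken relative to untreated controls, from at least three independent experiments.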

HT-29 [1] = experiment: Cytotoxicity against human HT-29 cells after 72 hrs by MTT assay; assay type: functional; details: HT-29, 72 h; for CC50: read-out: LC50 (the source's name); method in brief: as §1
K562 = experiment: Cytotoxicity against human K562 cells after 72 hrs by MTT assay; assay type: functional; details: K562, 72 h; for CC50: read-out: LC50 (the source's name); method in brief: as §1
HepG2 = experiment: Cytotoxicity against human HepG2 cells after 72 hrs by MTT assay; assay type: functional; details: HepG2, 72 h; for CC50: read-out: LC50 (the source's name); method in brief: as §1
PC-3 [2] = experiment: Cytotoxicity against human PC3 cells after 72 hrs by MTT assay; assay type: functional; details: PC-3, 72 h; for CC50: read-out: LC50 (the source's name); method in brief: as §1
[3] = Cytotoxicity against human MCF10A cells after 72 hrs by MTT assay; assay type: cell-based, MCF-10A; details: for GI50 at 72 h: MCF10A cells; for LC50 / TGI: mcf-10a, 72 h; method in brief: as §1
PC-3 [4] = experiment: Cytotoxicity against human PC3 cells after 72 hrs by CV method; assay type: functional; details: PC-3, 72 h
Method in brief: (§2)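 Crystal violet check of the MTT data: eight concentrations between 0.01 and 100, with 72 h exposure. Cells were fixed in 4% formaldehyde for at least 20 min, then stained with 0.1% crystal violet for 30 min. GI₅₀ is the concentration halving growth relative to untreated controls.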

HT-29 [5] = experiment: Cytotoxicity against human HT-29 cells after 72 hrs by CV method; assay type: functional; details: HT-29, 72 h; method in brief: as §2

Compound | GI50 (MCF7) [µM] | LC50 (MCF7) [µM] | TGI (MCF7) [µM] | GI50 (HT-29 [1]) [µM] | TGI (HT-29 [1]) [µM] | CC50 (HT-29 [1]) [µM] | GI50 (K562) [µM] | TGI (K562) [µM] | CC50 (K562) [µM] | GI50 (HepG2) [µM] | TGI (HepG2) [µM] | CC50 (HepG2) [µM] | GI50 (PC-3 [2]) [µM] | TGI (PC-3 [2]) [µM] | CC50 (PC-3 [2]) [µM] | GI50 at 72 h [3] [nM] | LC50 [3] [µM] | TGI [3] [µM] | GI50 (PC-3 [4]) [nM] | GI50 (HT-29 [5]) [nM]
CS/C(=N\C(=O)c1ccco1)NC(=O)c1ccco1 | 56.1 | > 100 | > 100 | 77.1 | > 100 | > 100 | 64.8 | > 100 | > 100 | > 100 | > 100 | > 100 | 56.2 | > 100 | > 100 | 8220 | 85.69 | 46.52 | – | –
CS/C(=N\C(=O)c1cccs1)NC(=O)c1cccs1 | 44.5 | > 100 | 89 | 77.9 | > 100 | > 100 | 72.6 | > 100 | > 100 | > 100 | > 100 | > 100 | 39 | 98.2 | > 100 | 19700 | 90.5 | 55.1 | – | –
CS/C(=N\C(=O)c1sccc1Cl)NC(=O)c1sccc1Cl | 10.3 | > 100 | 57.1 | 35.6 | > 100 | > 100 | 37 | 78.9 | > 100 | 65.2 | > 100 | > 100 | 24.7 | 57.4 | 90.1 | 90 | 64.11 | 23.72 | – | –
CS/C(=N\C(=O)c1csc([N+](=O)[O-])c1)NC(=O)c1csc([N+](=O)[O-])c1 | 44.6 | > 100 | 78.1 | 51.8 | > 100 | > 100 | 56.9 | 98.7 | > 100 | 63.4 | > 100 | > 100 | 41.5 | 82.5 | > 100 | 1550 | 75.14 | 21.35 | – | –
CS/C(=N\C(=O)c1ccno1)NC(=O)c1ccno1 | 77.8 | > 100 | > 100 | > 100 | > 100 | > 100 | > 100 | > 100 | > 100 | > 100 | > 100 | > 100 | 99.2 | > 100 | > 100 | 16800 | > 100 | > 100 | – | –
CS/C(=N\C(=O)c1cc2ccccc2s1)NC(=O)c1cc2ccccc2s1 | 9.51 | 78.5 | 43.4 | 16.8 | 88.2 | 88.2 | 34.7 | 66.6 | 98.6 | 15.8 | 53 | 75.8 | 8.58 | 39.4 | 72.5 | 20 | 54.56 | 5.6 | – | –
CS/C(=N\C(=O)c1ccc2c(c1)OCO2)NC(=O)c1ccc2c(c1)OCO2 | 24.6 | 94.8 | 59.7 | 46.4 | > 100 | > 100 | 68 | > 100 | > 100 | 61.4 | > 100 | > 100 | 28.7 | 54.5 | 80.4 | 1010 | 9.05 | 5.03 | – | –
CS/C(=N\C(=O)c1cnc2ccccc2c1)NC(=O)c1cnc2ccccc2c1 | 23.9 | > 100 | > 100 | > 100 | > 100 | > 100 | 65.8 | > 100 | > 100 | 57.6 | > 100 | > 100 | 76.3 | > 100 | > 100 | 500 | 82.19 | 42.17 | – | –
CS/C(=N\C(=O)c1cc(-c2ccccc2)nc2ccccc12)NC(=O)c1cc(-c2ccccc2)nc2ccccc12 | 43.1 | > 100 | 87.7 | 23.7 | > 100 | > 100 | 34.4 | > 100 | > 100 | 6.24 | 48.1 | > 100 | 7.48 | > 100 | > 100 | 40 | 48.81 | 0.54 | – | –
C[Se]/C(=N\C(=O)c1sccc1Cl)NC(=O)c1sccc1Cl | 0.3 | > 100 | 31.2 | 0.0049 | > 100 | > 100 | 4.81 | 28.5 | 90 | 0.69 | 4.02 | 8.67 | 0.97 | 7.03 | > 100 | 3160 | 7.82 | 5.49 | 240 | 5.9
C[Se]/C(=N\C(=O)c1csc([N+](=O)[O-])c1)NC(=O)c1csc([N+](=O)[O-])c1 | 0.00076 | > 100 | 28.1 | 0.00063 | > 100 | > 100 | 4.98 | > 100 | > 100 | 0.62 | 1.55 | 10 | 0.1 | 7.09 | > 100 | 1950 | 7.53 | 4.74 | 110 | 7100
C[Se]/C(=N\C(=O)c1ccno1)NC(=O)c1ccno1 | 9e-05 | > 100 | 57.5 | 0.00079 | > 100 | > 100 | 0.87 | 45.6 | > 100 | 0.51 | 9.35 | > 100 | 0.09 | 39.3 | > 100 | 2890 | 63.94 | 15.41 | 30 | 4900
C[Se]/C(=N\C(=O)c1cc(-c2ccccc2)nc2ccccc12)NC(=O)c1cc(-c2ccccc2)nc2ccccc12 | 0.49 | > 100 | 7.52 | 0.46 | 90.7 | 90.7 | 5.8 | 30.6 | 73 | 4.54 | 10.1 | 65.4 | 3.97 | 40.2 | > 100 | 710 | 76.9 | 20.05 | 3720 | 850
